Data set [1] can be described thus: Chemical stability assessed as half life of hydrolysis at pH 1.3. The data set is classed as physicochemical. As to conditions: buffer. Put shortly:
(§1)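 Non-enzymatic chemical hydrolysis of the prodrugs in buffer at pH 1.3 (simulated gastric conditions) and in phosphate buffer at pH 7.4, at 37 °C. Followed for up to 120 h. First-order kinetic plots gave Kobs and t1/2. Values are means of three experiments with SEM.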

Data set [2] in a line: Chemical stability assessed as half life of hydrolysis at pH 7.4. In kind it is physicochemical. As to conditions: buffer. Put shortly:
as §1

Data set [3] in a line: Stability in human plasma assessed as half life of hydrolysis. The data set is classed as ADME, cell-free. The method, boiled down:
(§2)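 Enzymatic hydrolysis in 80% rat plasma or 80% human plasma at 37 °C. t1/2 taken from first-order kinetic plots. Values are means of three experiments with SEM.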

The nature of data set [4]: Solubility in water. The data set is classed as physicochemical. As to conditions: for solubility: water.
A short description of data set [5]: Cytotoxicity against human SKOV cells at 300 uM after 12 hrs. In kind it is functional. The method, boiled down: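 SK-OV ovarian carcinoma cells treated for 12 h at 50, 150 or 300 μM drug with 0.01% DMSO present. Cell viability read out as % inhibition.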
The test system of a further data set is PC-3. In words: Growth inhibition of human PC3 cells by SRB assay. The data set is classed as functional. Put shortly:
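Human PC-3 prostate cancer cells tested by sulforhodamine B assay following the NCI protocol. Concentrations went up to 100 μM, and GI50 was derived.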
(In SRB staining, fixed cells bind dye roughly in proportion to their protein.)

A short description of data set [6]: Stability in rat plasma assessed as half life of hydrolysis. The data set is classed as ADME, cell-free. Put shortly: as §2
The nature of data set [7]: Partition coefficient, log P of the compound. In kind it is physicochemical. To be noted: octanol/water.
Data set [8] is described as follows: Cell cycle arrest in human SKOV cells assessed as accumulation at G1 phase at 150 uM after 12 hrs by flow cytometry. The data set is classed as functional, cell-based. The method, boiled down: (§3)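 SK-OV ovarian carcinoma cells exposed for 12 h to drug at 50 or 150 μM with 0.01% DMSO present. Cells stained with propidium iodide and analysed by flow cytometry for G1, S and G2 distribution. Values are means ± SEM of three independent experiments.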

Data set [9] is described as follows: Cell cycle arrest in human SKOV cells assessed as decrease in S phase accumulation at 150 uM after 12 hrs by flow cytometry. The data set is classed as functional, cell-based. Put shortly:
as §3
On the technique in general: In flow cytometry, cells or beads pass a laser one at a time.

Data set [10] is described as follows: Cell cycle arrest in human SKOV cells assessed as decrease in S phase accumulation at 50 uM after 12 hrs by flow cytometry. The data set is classed as functional, cell-based. The method, boiled down: as §3

Values after ≈ are worked out from the molar mass of the structure shown. Active and inactive are the calls of the source. The rule behind the calls is not given here. Bounds are passed on as bounds.

Usually half-life stands for the time in which the quantity being followed falls by half. As a reminder, the solubility is the concentration that dissolves in the medium under given conditions. The inhibition is the relative decrease from the control value, in per cent. A lower inhibition goes with a response near the control. What is called GI50 is the concentration that inhibits growth by half. Higher therefore signals less potent growth inhibition. For orientation: logP means a log measure of how a compound divides between an organic and an aqueous phase. High values mean a more lipophilic compound, low ones a more hydrophilic compound.

Regarding `O=C(O[C@@H]([C@H](O)[C@H](O)CO)[C@H](O)CO)c1nn(Cc2cc(Cl)cc(Cl)c2)c2ccccc12`, the half-life in data set [1] was above 120 h; in data set [2], 80.7 h; in [3] it was 6 h; in [6] it was 2.17 h. For the same compound, the concentration in solution in [4] (solubility) was 137 µg/mL (≈ 283 µM). For the same compound, at 300 µM the inhibition in [5] was 30%. The GI50 in the data set with PC-3 stood at 3.16 µM. In addition, the logP in data set [7] amounted to 2.55.

As to `O=C(O[C@@H]1[C@@H](O)[C@H](O)O[C@H](CO)[C@H]1O)c1nn(Cc2cc(Cl)cc(Cl)c2)c2ccccc12`, the half-life is above 120 h in data set [1], 44.1 h in [2], 0.711 h in data set [3] and 0.534 h in data set [6]. Moreover, in [4], the concentration in solution (solubility) came to 118 µg/mL (≈ 245 µM). Further, the logP in data set [7] was found to be 2.19.

On to `O=C(O)c1nn(Cc2ccc(Cl)cc2Cl)c2ccccc12` [LONIDAMINE], for which the concentration in solution in [4] (solubility) came to 17 µg/mL (≈ 52.9 µM). Besides, the result in the data set with PC-3 was inactive. The compound also returned a logP in data set [7] of 1.3.

Turning to `O=C(OC[C@@H](O)[C@H](O)CO)c1nn(Cc2cc(Cl)cc(Cl)c2)c2ccccc12`, the solubility in data set [4] is 1.2 µg/mL (≈ 2.82 µM). The same compound displayed a logP in data set [7] of 3.04.

On to `O=C(OC[C@H]1OC(O)[C@H](O)[C@@H](O)[C@H]1O)c1nn(Cc2cc(Cl)cc(Cl)c2)c2ccccc12` (stereo not given in full), for which the half-life in data set [1] is above 120 h; in data set [2], 114 h; in data set [3], 2.06 h; in data set [6], 0.995 h. Also, the concentration in solution in data set [4] (solubility) was 84.3 µg/mL (≈ 174 µM). Also, the inhibition at 300 µM in [5] stood at 60%. In the data set with PC-3, growth was halved (GI50) at 3.16 µM. Also, the outcome in data set [8], in data set [9] and in data set [10] was Active. This compound gave a logP in data set [7] of 2.54.

On to `O=C(OCC(O)CO)c1nn(Cc2cc(Cl)cc(Cl)c2)c2ccccc12` (stereo not given), for which the concentration in solution in data set [4] (solubility) was 0.51 µg/mL (≈ 1.29 µM). Further, in [7], the logP was found to be 3.96.

On to `O=C(OC[C@@H](O)[C@H](O)COC(=O)c1nn(Cc2cc(Cl)cc(Cl)c2)c2ccccc12)c1nn(Cc2cc(Cl)cc(Cl)c2)c2ccccc12`, for which the Activity result in [4] (buffer) is listed as “Not Active”.

`O=C(OC[C@H]1O[C@@H](O)[C@H](O)[C@H]1O)c1nn(Cc2cc(Cl)cc(Cl)c2)c2ccccc12` registered a solubility in data set [4] of 1.3 µg/mL (≈ 2.87 µM). Moreover, in data set [7], the logP is 3.4.

The values are drawn from ChEMBL document CHEMBL1144682, “Glycosyl and polyalcoholic prodrugs of lonidamine” (Bioorg Med Chem Lett, 2008).
